Positions of bridges follow the written chain, without caps; N, C: chain ends. Non-standard residues stand in square brackets, D forms with d. Residues, ends and D or L forms follow the SMILES beside them. 1Nal = N[C@@H](Cc1cccc2ccccc12)C(=O)O
Tests used:
[1] = biological target: Sodium channel protein type 9 subunit alpha (Homo sapiens, UniProt Q15858); experiment: Inhibition of human Nav1.7 expressed in HEK293 cells assessed as inward peak current by ion-works quattro patch clamp electrophysiology method; format: cell-based
Sodium channel protein type 9 subunit alpha, sequence (Q15858 whole entry): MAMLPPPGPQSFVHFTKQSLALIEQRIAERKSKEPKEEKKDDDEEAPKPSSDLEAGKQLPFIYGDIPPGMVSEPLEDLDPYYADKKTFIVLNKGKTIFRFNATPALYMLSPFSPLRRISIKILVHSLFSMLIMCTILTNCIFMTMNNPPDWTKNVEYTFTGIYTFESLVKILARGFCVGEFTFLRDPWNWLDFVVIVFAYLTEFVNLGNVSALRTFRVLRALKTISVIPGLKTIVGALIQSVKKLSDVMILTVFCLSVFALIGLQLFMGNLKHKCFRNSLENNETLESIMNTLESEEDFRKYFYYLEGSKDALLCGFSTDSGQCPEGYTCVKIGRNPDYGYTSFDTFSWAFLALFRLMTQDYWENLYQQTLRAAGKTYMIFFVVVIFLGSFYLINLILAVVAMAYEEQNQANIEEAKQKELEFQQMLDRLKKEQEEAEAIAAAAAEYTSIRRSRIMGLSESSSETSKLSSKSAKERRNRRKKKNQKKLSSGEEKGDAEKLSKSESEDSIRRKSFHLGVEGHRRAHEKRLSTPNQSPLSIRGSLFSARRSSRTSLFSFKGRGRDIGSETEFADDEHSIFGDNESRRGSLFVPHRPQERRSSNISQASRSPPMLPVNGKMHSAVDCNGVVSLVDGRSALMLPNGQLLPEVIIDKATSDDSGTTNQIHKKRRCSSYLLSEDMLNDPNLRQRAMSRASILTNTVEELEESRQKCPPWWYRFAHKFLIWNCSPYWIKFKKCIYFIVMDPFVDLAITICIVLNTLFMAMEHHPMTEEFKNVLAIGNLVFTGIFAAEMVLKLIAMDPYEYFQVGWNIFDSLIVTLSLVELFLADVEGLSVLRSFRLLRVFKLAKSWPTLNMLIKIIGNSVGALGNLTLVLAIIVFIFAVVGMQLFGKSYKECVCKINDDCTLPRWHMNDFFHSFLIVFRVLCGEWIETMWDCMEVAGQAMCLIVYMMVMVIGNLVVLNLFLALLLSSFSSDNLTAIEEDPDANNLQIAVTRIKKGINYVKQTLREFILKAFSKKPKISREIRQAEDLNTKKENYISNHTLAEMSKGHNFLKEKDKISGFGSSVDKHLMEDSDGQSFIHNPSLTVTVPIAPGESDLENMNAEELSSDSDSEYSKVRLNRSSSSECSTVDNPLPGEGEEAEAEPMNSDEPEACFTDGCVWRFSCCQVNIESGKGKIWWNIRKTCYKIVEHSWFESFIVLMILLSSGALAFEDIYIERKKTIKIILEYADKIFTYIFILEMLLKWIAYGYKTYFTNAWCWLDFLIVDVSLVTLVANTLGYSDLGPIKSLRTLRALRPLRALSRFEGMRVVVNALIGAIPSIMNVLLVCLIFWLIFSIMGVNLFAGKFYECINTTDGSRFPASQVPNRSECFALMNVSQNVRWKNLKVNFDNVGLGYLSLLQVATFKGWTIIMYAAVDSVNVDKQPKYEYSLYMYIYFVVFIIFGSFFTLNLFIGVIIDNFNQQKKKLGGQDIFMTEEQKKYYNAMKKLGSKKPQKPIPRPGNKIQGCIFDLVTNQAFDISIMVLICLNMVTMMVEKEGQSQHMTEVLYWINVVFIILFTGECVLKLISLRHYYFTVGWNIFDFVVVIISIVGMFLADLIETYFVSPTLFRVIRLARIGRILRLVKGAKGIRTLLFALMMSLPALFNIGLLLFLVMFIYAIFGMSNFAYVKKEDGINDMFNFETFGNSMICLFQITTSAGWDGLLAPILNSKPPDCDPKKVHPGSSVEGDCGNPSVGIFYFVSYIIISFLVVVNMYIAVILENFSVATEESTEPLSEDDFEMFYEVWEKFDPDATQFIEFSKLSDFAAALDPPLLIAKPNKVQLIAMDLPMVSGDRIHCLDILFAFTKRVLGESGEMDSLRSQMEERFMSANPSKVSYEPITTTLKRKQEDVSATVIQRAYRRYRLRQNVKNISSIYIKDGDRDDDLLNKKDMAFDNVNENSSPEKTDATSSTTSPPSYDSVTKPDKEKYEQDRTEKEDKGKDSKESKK

[2] = biological target: Sodium channel protein type 5 subunit alpha (Homo sapiens, UniProt Q14524); experiment: Inhibition of human Nav1.5 expressed in HEK293 cells assessed as inward peak current by ion-works quattro patch clamp electrophysiology method; format: cell-based
Sodium channel protein type 5 subunit alpha, sequence (Q14524 whole entry): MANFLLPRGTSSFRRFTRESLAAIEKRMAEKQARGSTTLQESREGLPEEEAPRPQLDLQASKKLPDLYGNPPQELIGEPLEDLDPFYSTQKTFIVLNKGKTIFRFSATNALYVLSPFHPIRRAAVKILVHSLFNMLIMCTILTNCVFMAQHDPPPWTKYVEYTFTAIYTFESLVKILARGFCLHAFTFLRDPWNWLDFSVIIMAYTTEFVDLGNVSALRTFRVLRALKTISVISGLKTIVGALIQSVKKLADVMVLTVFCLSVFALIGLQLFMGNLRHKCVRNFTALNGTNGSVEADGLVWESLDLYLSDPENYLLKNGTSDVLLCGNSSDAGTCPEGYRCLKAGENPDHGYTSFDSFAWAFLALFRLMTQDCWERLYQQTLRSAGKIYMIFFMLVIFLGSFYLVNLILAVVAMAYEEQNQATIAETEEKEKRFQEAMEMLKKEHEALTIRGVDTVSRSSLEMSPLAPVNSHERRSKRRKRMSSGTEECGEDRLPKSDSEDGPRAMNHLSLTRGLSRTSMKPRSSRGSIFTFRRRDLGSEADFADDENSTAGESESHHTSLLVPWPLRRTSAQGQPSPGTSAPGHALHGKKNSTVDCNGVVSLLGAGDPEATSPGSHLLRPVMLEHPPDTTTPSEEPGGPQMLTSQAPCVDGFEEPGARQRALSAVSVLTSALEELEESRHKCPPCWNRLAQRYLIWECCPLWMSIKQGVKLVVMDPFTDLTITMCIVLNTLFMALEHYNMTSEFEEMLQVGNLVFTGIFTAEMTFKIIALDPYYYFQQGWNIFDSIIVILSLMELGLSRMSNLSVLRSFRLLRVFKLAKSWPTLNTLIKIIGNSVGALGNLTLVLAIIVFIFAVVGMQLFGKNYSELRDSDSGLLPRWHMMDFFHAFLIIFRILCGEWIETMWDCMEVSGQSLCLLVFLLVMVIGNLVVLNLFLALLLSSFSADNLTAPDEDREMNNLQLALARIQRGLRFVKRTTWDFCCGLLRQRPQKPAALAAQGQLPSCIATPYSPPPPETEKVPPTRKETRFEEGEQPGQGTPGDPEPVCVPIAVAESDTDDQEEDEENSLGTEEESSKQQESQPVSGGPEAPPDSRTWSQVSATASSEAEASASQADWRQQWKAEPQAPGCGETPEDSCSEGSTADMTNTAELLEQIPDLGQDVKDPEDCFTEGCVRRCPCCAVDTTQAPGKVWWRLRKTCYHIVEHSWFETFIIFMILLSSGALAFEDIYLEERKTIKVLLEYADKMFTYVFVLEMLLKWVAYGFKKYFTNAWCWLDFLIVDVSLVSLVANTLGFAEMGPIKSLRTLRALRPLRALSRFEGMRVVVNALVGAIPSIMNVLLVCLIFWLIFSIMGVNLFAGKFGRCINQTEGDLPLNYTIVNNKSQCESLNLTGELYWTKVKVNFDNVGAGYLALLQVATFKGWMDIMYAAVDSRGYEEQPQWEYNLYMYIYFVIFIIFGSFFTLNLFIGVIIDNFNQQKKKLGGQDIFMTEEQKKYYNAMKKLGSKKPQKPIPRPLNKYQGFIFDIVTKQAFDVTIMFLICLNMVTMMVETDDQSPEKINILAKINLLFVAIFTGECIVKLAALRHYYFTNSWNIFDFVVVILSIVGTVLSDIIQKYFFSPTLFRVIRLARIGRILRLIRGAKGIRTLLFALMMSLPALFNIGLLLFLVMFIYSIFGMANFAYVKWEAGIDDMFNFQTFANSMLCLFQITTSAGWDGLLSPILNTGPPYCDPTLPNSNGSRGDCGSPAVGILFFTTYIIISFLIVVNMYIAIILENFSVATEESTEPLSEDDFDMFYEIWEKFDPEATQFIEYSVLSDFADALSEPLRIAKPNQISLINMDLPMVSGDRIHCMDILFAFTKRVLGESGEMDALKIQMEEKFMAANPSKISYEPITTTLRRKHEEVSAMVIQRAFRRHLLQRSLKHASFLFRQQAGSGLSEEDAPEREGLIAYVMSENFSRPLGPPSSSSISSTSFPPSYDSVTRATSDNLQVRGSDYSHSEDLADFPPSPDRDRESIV
How it was run: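 Stable HEK293 line expressing human NaV1.5, recorded by population patch clamp on the IonWorks Quattro.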

Structure (SMILES) | IC50 [1] | IC50 [2]
CC[C@H](C)[C@@H]1NC(=O)[C@@H]2CSSC[C@@H]3NC(=O)[C@H](C(C)C)NC(=O)[C@H](CC(C)C)NC(=O)[C@H](CC(N)=O)NC(=O)[C@@H]4CCCN4C(=O)[C@H](CCCNC(=N)N)NC(=O)[C@H](CSSC[C@H](NC(=O)[C@@H](N)CC(=O)O)C(=O)N[C@@H](CC(C)C)C(=O)NCC(=O)N[C@@H](Cc4ccccc4)C(=O)N[C@@H](CCSC)C(=O)N[C@@H](CCCNC(=N)N)C(=O)N[C@@H](CCCCN)C(=O)N2)NC(=O)[C@H](CSSC[C@@H](C(=O)N[C@@H](CCCCN)C(=O)N[C@@H](Cc2ccc(O)cc2)C(=O)N[C@H](C(=O)N[C@@H](Cc2ccccc2)C(N)=O)C(C)C)NC(=O)[C@H](Cc2c[nH]c4ccccc24)NC(=O)[C@H](CCCCN)NC(=O)[C@H](CCCNC(=N)N)NC(=O)[C@H]([C@@H](C)O)NC(=O)[C@H](CCCNC(=N)N)NC(=O)[C@H](CO)NC3=O)NC(=O)[C@H](CCCCN)NC(=O)[C@H](CC(=O)O)NC(=O)[C@H](CC(N)=O)NC(=O)[C@H](CC(=O)O)NC(=O)[C@@H]2CCCN2C1=O (H-DCLGFMRKCIPDNDKCCRPNLVCSRTRKWCKYVF-NH2; disulfide 2-17, 9-23, 16-30) | 450 nM | > 5000 nM
CC[C@H](C)[C@@H]1NC(=O)[C@@H]2CSSC[C@@H]3NC(=O)[C@H](C(C)C)NC(=O)[C@H](CC(C)C)NC(=O)[C@H](Cc4c[nH]c5ccccc45)NC(=O)[C@@H]4CCCN4C(=O)[C@H](CCCNC(=N)N)NC(=O)[C@H](CSSC[C@H](NC(=O)[C@@H](N)CC(=O)O)C(=O)N[C@@H](CC(C)C)C(=O)NCC(=O)N[C@@H](Cc4ccccc4)C(=O)N[C@@H](CCSC)C(=O)N[C@@H](CCCNC(=N)N)C(=O)N[C@@H](CCCCN)C(=O)N2)NC(=O)[C@H](CSSC[C@@H](C(=O)N[C@@H](CCCCN)C(=O)N[C@@H](Cc2ccc(O)cc2)C(=O)N[C@H](C(=O)N[C@@H](Cc2ccccc2)C(N)=O)C(C)C)NC(=O)[C@H](Cc2c[nH]c4ccccc24)NC(=O)[C@H](CCCCN)NC(=O)[C@H](Cc2cnc[nH]2)NC(=O)[C@H]([C@@H](C)O)NC(=O)[C@H](CCCNC(=N)N)NC(=O)[C@H](CO)NC3=O)NC(=O)[C@H](CCCCN)NC(=O)[C@H](CC(=O)O)NC(=O)[C@H](CC(N)=O)NC(=O)[C@H](CC(=O)O)NC(=O)[C@@H]2CCCN2C1=O (H-DCLGFMRKCIPDNDKCCRPWLVCSRTHKWCKYVF-NH2; disulfide 2-17, 9-23, 16-30) | 70 nM | > 5000 nM
CC[C@H](C)[C@@H]1NC(=O)[C@@H]2CSSC[C@@H]3NC(=O)[C@H](C(C)C)NC(=O)[C@H](CC(C)C)NC(=O)[C@H](CC(N)=O)NC(=O)[C@@H]4CCCN4C(=O)[C@H](CCCNC(=N)N)NC(=O)[C@H](CSSC[C@H](NC(=O)[C@@H](N)CC(=O)O)C(=O)N[C@@H](CC(C)C)C(=O)NCC(=O)N[C@@H](Cc4ccccc4)C(=O)N[C@@H](CCSC)C(=O)N[C@@H](CCCNC(=N)N)C(=O)N[C@@H](CCCCN)C(=O)N2)NC(=O)[C@H](CSSC[C@@H](C(=O)N[C@@H](CCCCN)C(=O)N[C@@H](Cc2ccc(O)cc2)C(=O)N[C@H](C(=O)N[C@@H](Cc2ccccc2)C(N)=O)C(C)C)NC(=O)[C@H](Cc2c[nH]c4ccccc24)NC(=O)[C@H](CCCCN)NC(=O)[C@H](Cc2cnc[nH]2)NC(=O)[C@H]([C@@H](C)O)NC(=O)[C@H](CCCNC(=N)N)NC(=O)[C@H](CO)NC3=O)NC(=O)[C@H](CCCCN)NC(=O)[C@H](CC(=O)O)NC(=O)[C@H](CC(N)=O)NC(=O)[C@H](CCC(=O)O)NC(=O)[C@@H]2CCCN2C1=O (H-DCLGFMRKCIPENDKCCRPNLVCSRTHKWCKYVF-NH2; disulfide 2-17, 9-23, 16-30) | 280 nM | > 5000 nM
CSCC[C@@H]1NC(=O)[C@H](Cc2ccccc2)NC(=O)CNC(=O)[C@H](CC(C)C)NC(=O)[C@@H](NC(=O)[C@@H](N)CC(=O)O)CSSC[C@@H]2NC(=O)[C@@H]3CSSC[C@@H](C(=O)N[C@@H](CCCCN)C(=O)N[C@@H](Cc4ccc(O)cc4)C(=O)N[C@H](C(=O)N[C@@H](Cc4ccccc4)C(N)=O)C(C)C)NC(=O)[C@H](Cc4c[nH]c5ccccc45)NC(=O)[C@H](CCCCN)NC(=O)[C@H](Cc4cnc[nH]4)NC(=O)[C@H]([C@@H](C)O)NC(=O)[C@H](CCCNC(=N)N)NC(=O)[C@H](CO)NC(=O)[C@H](CSSC[C@H](NC(=O)[C@H](CCCCN)NC(=O)[C@H](CCCNC(=N)N)NC1=O)C(=O)N[C@@H](CC(C)C)C(=O)N1CCC[C@H]1C(=O)N[C@@H](CC(=O)O)C(=O)N[C@@H](CC(N)=O)C(=O)N[C@@H](CC(=O)O)C(=O)N[C@@H](CCCCN)C(=O)N3)NC(=O)[C@H](C(C)C)NC(=O)[C@H](CC(C)C)NC(=O)[C@H](CC(N)=O)NC(=O)[C@@H]1CCCN1C(=O)[C@H](CCCNC(=N)N)NC2=O (H-DCLGFMRKCLPDNDKCCRPNLVCSRTHKWCKYVF-NH2; disulfide 2-17, 9-23, 16-30) | 140 nM | > 5000 nM
CC[C@@H](C)[C@H]1NC(=O)[C@H]2CSSC[C@@H]3NC(=O)[C@@H](C(C)C)NC(=O)[C@H](CC(C)C)NC(=O)[C@@H](CC(N)=O)NC(=O)[C@@H]4CCCN4C(=O)[C@H](CCCNC(=N)N)NC(=O)[C@H](CSSC[C@H](NC(=O)[C@@H](CC(=O)O)NC(=O)[C@@H](C)N)C(=O)N[C@@H](CC(C)C)C(=O)NCC(=O)N[C@@H](Cc4ccccc4)C(=O)N[C@H](CCSC)C(=O)N[C@@H](CCCNC(=N)N)C(=O)N[C@@H](CCCCN)C(=O)N2)NC(=O)[C@@H](CSSC[C@@H](C(=O)N[C@@H](CCCCN)C(=O)N[C@@H](Cc2ccc(O)cc2)C(=O)N[C@H](C(=O)N[C@@H](Cc2ccccc2)C(N)=O)C(C)C)NC(=O)[C@@H](Cc2c[nH]c4ccccc24)NC(=O)[C@H](CCCCN)NC(=O)[C@H](Cc2cnc[nH]2)NC(=O)[C@@H]([C@H](C)O)NC(=O)[C@@H](CCCNC(=N)N)NC(=O)[C@H](CO)NC3=O)NC(=O)[C@@H](CCCCN)NC(=O)[C@H](CC(=O)O)NC(=O)[C@@H](CC(N)=O)NC(=O)[C@H](CC(=O)O)NC(=O)[C@@H]2CCCN2C1=O | 370 nM | > 5000 nM
CSCC[C@@H]1NC(=O)[C@H](Cc2ccccc2)NC(=O)CNC(=O)[C@H](CC(C)C)NC(=O)[C@@H](NC(=O)[C@@H](N)CC(=O)O)CSSC[C@@H]2NC(=O)[C@@H]3CSSC[C@@H](C(=O)N[C@@H](CCCCN)C(=O)N[C@@H](Cc4ccc(O)cc4)C(=O)N[C@H](C(=O)N[C@@H](Cc4ccccc4)C(N)=O)C(C)C)NC(=O)[C@H](Cc4c[nH]c5ccccc45)NC(=O)[C@H](CCCCN)NC(=O)[C@H](Cc4cnc[nH]4)NC(=O)[C@H]([C@@H](C)O)NC(=O)[C@H](CCCNC(=N)N)NC(=O)[C@H](CO)NC(=O)[C@H](CSSC[C@H](NC(=O)[C@H](CCCCN)NC(=O)[C@H](CCCNC(=N)N)NC1=O)C(=O)N[C@@H](Cc1cc4ccccc4[nH]1)C(=O)N1CCC[C@H]1C(=O)N[C@@H](CC(=O)O)C(=O)N[C@@H](CC(N)=O)C(=O)N[C@@H](CC(=O)O)C(=O)N[C@@H](CCCCN)C(=O)N3)NC(=O)[C@H](C(C)C)NC(=O)[C@H](CC(C)C)NC(=O)[C@H](CC(N)=O)NC(=O)[C@@H]1CCCN1C(=O)[C@H](CCCNC(=N)N)NC2=O | 130 nM | > 5000 nM
CC[C@H](C)[C@@H]1NC(=O)[C@@H]2CSSC[C@@H]3NC(=O)[C@H](C(C)C)NC(=O)[C@H](CC(C)C)NC(=O)[C@H](CC(N)=O)NC(=O)[C@@H]4CCCN4C(=O)[C@H](CCCNC(=N)N)NC(=O)[C@H](CSSC[C@H](NC(=O)[C@@H](N)Cc4cccc5ccccc45)C(=O)N[C@@H](CC(C)C)C(=O)NCC(=O)N[C@@H](Cc4ccccc4)C(=O)N[C@@H](CCSC)C(=O)N[C@@H](CCCNC(=N)N)C(=O)N[C@@H](CCCCN)C(=O)N2)NC(=O)[C@H](CSSC[C@@H](C(=O)N[C@@H](CCCCN)C(=O)N[C@@H](Cc2ccc(O)cc2)C(=O)N[C@H](C(=O)N[C@@H](Cc2ccccc2)C(N)=O)C(C)C)NC(=O)[C@H](Cc2c[nH]c4ccccc24)NC(=O)[C@H](CCCCN)NC(=O)[C@H](Cc2c[nH]cn2)NC(=O)[C@H]([C@@H](C)O)NC(=O)[C@H](CCCNC(=N)N)NC(=O)[C@H](CO)NC3=O)NC(=O)[C@H](CCCCN)NC(=O)[C@H](CC(=O)O)NC(=O)[C@H](CC(N)=O)NC(=O)[C@H](CC(=O)O)NC(=O)[C@@H]2CCCN2C1=O (H-[1Nal]CLGFMRKCIPDNDKCCRPNLVCSRTHKWCKYVF-NH2; disulfide 2-17, 9-23, 16-30) | 100 nM | > 5000 nM
CC[C@H](C)[C@@H]1NC(=O)[C@@H]2CSSC[C@@H]3NC(=O)[C@H](C(C)C)NC(=O)[C@H](CC(C)C)NC(=O)[C@H](CC(N)=O)NC(=O)[C@@H]4CCCN4C(=O)[C@H](CCCNC(=N)N)NC(=O)[C@H](CSSC[C@H](NC(=O)[C@@H](N)CC(=O)O)C(=O)N[C@@H](CC(C)C)C(=O)NCC(=O)N[C@@H](Cc4ccccc4)C(=O)N[C@@H](CCSC)C(=O)N[C@@H](CCCNC(=N)N)C(=O)N[C@@H](CCCCN)C(=O)N2)NC(=O)[C@H](CSSC[C@@H](C(=O)N[C@@H](CCCCN)C(=O)N[C@@H](Cc2ccc(O)cc2)C(=O)N[C@H](C(=O)N[C@@H](Cc2ccccc2)C(N)=O)C(C)C)NC(=O)[C@H](Cc2c[nH]c4ccccc24)NC(=O)[C@H](CCCCN)NC(=O)[C@H](Cc2c[nH]cn2)NC(=O)[C@H]([C@@H](C)O)NC(=O)[C@H](CCC(=O)O)NC(=O)[C@H](CO)NC3=O)NC(=O)[C@H](CCCCN)NC(=O)[C@H](CC(=O)O)NC(=O)[C@H](CC(N)=O)NC(=O)[C@H](CC(=O)O)NC(=O)[C@@H]2CCCN2C1=O (H-DCLGFMRKCIPDNDKCCRPNLVCSETHKWCKYVF-NH2; disulfide 2-17, 9-23, 16-30) | 720 nM | > 5000 nM
